Measured values from ChEMBL document CHEMBL1139414, “Conformationally constrained analogues of diacylglycerol. 29. Cells sort diacylglycerol-lactone chemical zip codes to produce diverse and selective biological activities” (J Med Chem, 2008).
pKi: −log10 of the molar value.

target: Protein kinase C alpha type (Mus musculus, UniProt P20444); test: Displacement of [3H]PDBu form mouse PKCalpha by scintillation counting
How it was run: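 Partially purified mouse PKCα; competition with [³H]PDBU. ID50 obtained by fitting a sigmoidal competition curve and converted to Ki = ID50/(1+L/Kd). Pure compounds tested at 6–7 concentrations; crude library compounds at a single 1 μM concentration. Triplicates per concentration, at least three experiments; mean ± SEM.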

| Compound | pKi |
| --- | --- |
| CCCCCC/C=C1/CC(CO)(COC(=O)c2ccccc2)OC1=O (racemic) | 7.01 |
| CC(CC(=O)OCC1(CO)C/C(=C/c2ccc(Cl)c(F)c2)C(=O)O1)CC(C)(C)C (racemic) | 7.42 |
| CCCCCC/C=C1/CC(CO)(COC(=O)CCCCCC)OC1=O (racemic) | 7.43 |
| COc1ccc(/C=C2\CC(CO)(COC(=O)c3ccc(OC)cc3)OC2=O)cc1 (racemic; form 1) | 6.89 |
| O=C1OC(CO)(COC(=O)c2ccccc2)C/C1=C/c1ccc([N+](=O)[O-])cc1 (racemic) | 6.50 |
| O=C1OC(CO)(COC(=O)C(c2ccccc2)c2ccccc2)C/C1=C/c1ccc(Cl)c(F)c1 (racemic) | 7.04 |
| Cc1ccccc1C(=O)OCC1(CO)C/C(=C/c2ccc(N(C)C)cc2)C(=O)O1 (racemic) | 6.42 |
| O=C1OC(CO)(COC(=O)c2ccccc2)C/C1=C/C1CCCCC1 (racemic) | 6.69 |
| CCCCC(/C=C1/CC(CO)(COC(=O)c2ccc([N+](=O)[O-])cc2)OC1=O)CC (racemic; form 2) | 6.48 |
| CCCCCC/C=C1/CC(CO)(COC(=O)C2CCCCC2)OC1=O (racemic) | 7.54 |
| COc1ccc(C(=O)OCC2(CO)C/C(=C\c3ccc([N+](=O)[O-])cc3)C(=O)O2)cc1 (racemic; form 1) | 6.55 |
| CCCCC(/C=C1/CC(CO)(COC(=O)c2ccc(C)cc2)OC1=O)CC (racemic) | 6.77 |
| CCCCCCC(=O)OCC1(CO)C/C(=C/c2ccccc2)C(=O)O1 (racemic) | 7.05 |
| COc1ccc(C(=O)OCC2(CO)C/C(=C\c3ccc(N(C)C)cc3)C(=O)O2)cc1 (racemic; form 1) | 6.99 |
| CCCCCCC(=O)OCC1(CO)C/C(=C/C2CCCCC2)C(=O)O1 (racemic) | 7.11 |
| CCCC(CCC)C(=O)OCC1(CO)C/C(=C\c2ccc(F)c(Cl)c2)C(=O)O1 (racemic; form 1) | 8.61 |
| Cc1ccccc1C(=O)OCC1(CO)C/C(=C/C2CCCCC2)C(=O)O1 (racemic) | 6.96 |
| CC(C)c1cc(C(C)C)c(C(=O)OCC2(CO)C/C(=C/c3ccccc3)C(=O)O2)c(C(C)C)c1 (racemic) | 6.80 |
| Cc1ccc(C(=O)OCC2(CO)C/C(=C/C3CCCCC3)C(=O)O2)cc1 (racemic) | 6.96 |
| CC(CC(=O)OCC1(CO)C/C(=C/c2ccc(F)c(Br)c2)C(=O)O1)CC(C)(C)C (racemic) | 7.76 |
| CC(C)c1cc(C(C)C)c(C(=O)OCC2(CO)C/C(=C/c3ccc([N+](=O)[O-])cc3)C(=O)O2)c(C(C)C)c1 (racemic) | 6.91 |

| Compound | pKi |
| --- | --- |
| CCCCC(/C=C1/CC(CO)(COC(=O)c2ccc(OC)cc2)OC1=O)CC (racemic) | 6.63 |
| CN(C)c1ccc(C(=O)OCC2(CO)C/C(=C/c3ccccc3)C(=O)O2)cc1 (racemic) | 6.60 |
| CCCC(CCC)C(=O)OCC1(CO)C/C(=C\c2ccc(F)c(Br)c2)C(=O)O1 (racemic; form 1) | 8.09 |
| CCC(C(=O)OCC1(CO)C/C(=C/c2ccc(Cl)c(F)c2)C(=O)O1)c1ccccc1 (racemic) | 7.35 |
| CCCCCC/C=C1/CC(CO)(COC(=O)c2c(C)cc(C)cc2C)OC1=O (racemic) | 7.38 |
| COc1ccc(C(=O)OCC2(CO)C/C(=C/c3ccccc3)C(=O)O2)cc1 (racemic) | 6.31 |
| CC(C)(C)CC(=O)OCC1(CO)C/C(=C/c2ccc(Cl)c(F)c2)C(=O)O1 (racemic) | 7.35 |
| COc1ccc(/C=C2\CC(CO)(COC(=O)c3c(C)cc(C)cc3C)OC2=O)cc1 (racemic; form 2) | 6.93 |
| CN(C)c1ccc(/C=C2\CC(CO)(COC(=O)c3ccc(N(C)C)cc3)OC2=O)cc1 (racemic; form 2) | 5.97 |
| O=C1OC(CO)(COC(=O)C2CCCCC2)C/C1=C/c1ccc([N+](=O)[O-])cc1 (racemic) | 6.98 |
| CCCCCC/C=C1/CC(CO)(COC(=O)c2ccc(OC)cc2)OC1=O (racemic) | 6.98 |
| CCCC(CCC)C(=O)OCC1(CO)C/C(=C\c2ccc(F)c(Cl)c2)C(=O)O1 (racemic; form 2) | 8.03 |
| Cc1cc(C)c(C(=O)OCC2(CO)C/C(=C/c3ccc([N+](=O)[O-])cc3)C(=O)O2)c(C)c1 (racemic) | 7.43 |
| CCCCC(/C=C1/CC(CO)(COC(=O)c2ccccc2)OC1=O)CC (racemic) | 6.51 |
| CCCCC(/C=C1/CC(CO)(COC(=O)c2c(C)cc(C)cc2C)OC1=O)CC (racemic) | 7.18 |
| CCCCCC/C=C1/CC(CO)(COC(=O)c2ccc(N(C)C)cc2)OC1=O (racemic) | 6.88 |
| COc1ccc(C(=O)OCC2(CO)C/C(=C\c3ccc(N(C)C)cc3)C(=O)O2)cc1 (racemic; form 2) | 6.05 |
| CCCCC(/C=C1/CC(CO)(COC(=O)c2ccccc2C)OC1=O)CC (racemic) | 6.72 |
| COc1ccc(/C=C2/CC(CO)(COC(=O)c3ccccc3)OC2=O)cc1 (racemic) | 6.52 |
| CC(CC(=O)OCC1(CO)C/C(=C/c2ccc(F)c(Cl)c2)C(=O)O1)CC(C)(C)C (racemic) | 7.65 |

More lines, now with the values ahead:

| pKi | Compound |
| --- | --- |
| 8.31 | CCCCC(CC)C(=O)OCC1(CO)C/C(=C\c2ccc(Cl)c(F)c2)C(=O)O1 (racemic; form 2) |
| 7.28 | O=C1OC(CO)(COC(=O)C(c2ccccc2)c2ccccc2)C/C1=C/c1ccc(C(F)(F)F)cc1 (racemic) |
| 8.53 | CCCC(CCC)C(=O)OCC1(CO)C/C(=C\c2ccc(C(F)(F)F)cc2)C(=O)O1 (racemic; form 1) |
| 7.30 | CC(CC(=O)OCC1(CO)C/C(=C/c2ccc(-c3ccc(C(F)(F)F)cc3)cc2)C(=O)O1)CC(C)(C)C (racemic) |
| 7.61 | CC(C)(C)CC(=O)OCC1(CO)C/C(=C/c2ccc(C(F)(F)F)cc2)C(=O)O1 (racemic) |
| 7.48 | CCC(C(=O)OCC1(CO)C/C(=C/c2ccc(Br)cc2)C(=O)O1)c1ccccc1 (racemic) |
| 7.46 | CC(C)C(=O)OCC1(CO)C/C(=C/c2ccc(-c3ccc(C(F)(F)F)cc3)cc2)C(=O)O1 (racemic) |
| 7.15 | CC(C)C(=O)OCC1(CO)C/C(=C/c2cccc(C(F)(F)F)c2)C(=O)O1 (racemic) |
| 7.81 | CCCC(CCC)C(=O)OCC1(CO)C/C(=C/c2cccc(C(F)(F)F)c2)C(=O)O1 (racemic) |
| 8.07 | CCCCC(CC)C(=O)OCC1(CO)C/C(=C/c2ccc(Br)cc2)C(=O)O1 (racemic) |
| 7.11 | CC(C)C(=O)OCC1(CO)C/C(=C/c2ccc(C(F)(F)F)cc2)C(=O)O1 (racemic) |
| 7.79 | CCCC(CCC)C(=O)OCC1(CO)C/C(=C/c2ccc(OC(F)(F)F)cc2)C(=O)O1 (racemic) |
| 6.98 | O=C1OC(CO)(COC(=O)c2ccc(C(F)(F)F)cc2)C/C1=C/C1CCCCC1 (racemic) |
| 6.99 | O=C1OC(CO)(COC(=O)c2ccc(C(F)(F)F)cc2)C/C1=C/c1ccccc1 (racemic) |
| 7.28 | Cc1ccc(C(=O)OCC2(CO)C/C(=C/c3ccc(C(F)(F)F)cc3)C(=O)O2)cc1 (racemic) |
| 7.28 | CCC(C(=O)OCC1(CO)C/C(=C/c2cc(C(F)(F)F)cc(C(F)(F)F)c2)C(=O)O1)c1ccccc1 (racemic) |
| 7.96 | CCCCC(CC)C(=O)OCC1(CO)C/C(=C/c2ccc(F)c(Cl)c2)C(=O)O1 (racemic) |
| 7.58 | CC(C)(C)C(=O)OCC1(CO)C/C(=C/c2ccc(Br)cc2)C(=O)O1 (racemic) |
| 6.74 | COc1ccc(/C=C2/CC(CO)(COC(=O)c3ccc(C)cc3)OC2=O)cc1 (racemic) |
| 7.88 | CCCCC(CC)C(=O)OCC1(CO)C/C(=C/c2ccc(C(F)(F)F)cc2)C(=O)O1 (racemic; form 2) |

| pKi | Compound |
| --- | --- |
| 7.14 | CC(C)C(=O)OCC1(CO)C/C(=C/c2ccc(Br)cc2)C(=O)O1 (racemic) |
| 8.54 | CCCCC(CC)C(=O)OCC1(CO)C/C(=C\c2ccc(Cl)cc2)C(=O)O1 (racemic; form 2) |
| 7.40 | CC(C)(C)C(=O)OCC1(CO)C/C(=C/c2cc(C(F)(F)F)cc(C(F)(F)F)c2)C(=O)O1 (racemic) |
| 7.25 | CCCCCC/C=C1/CC(CO)(COC(=O)c2ccc(C(F)(F)F)cc2)OC1=O (racemic) |
| 7.26 | CC(C)C(=O)OCC1(CO)C/C(=C/c2ccc(OC(F)(F)F)cc2)C(=O)O1 (racemic) |
| 7.53 | CCCC(CCC)C(=O)OCC1(CO)C/C(=C/c2ccccc2C(F)(F)F)C(=O)O1 (racemic) |
| 6.95 | CCCCCCC(=O)OCC1(CO)C/C(=C/c2ccc(OC)cc2)C(=O)O1 (racemic) |
| 6.75 | O=C1OC(CO)(COC(=O)c2ccc(C(F)(F)F)cc2)C/C1=C/c1ccc([N+](=O)[O-])cc1 (racemic) |
| 7.07 | CCC(C(=O)OCC1(CO)C/C(=C/c2ccc(F)cc2)C(=O)O1)c1ccccc1 (racemic) |
| 7.77 | CC(CC(=O)OCC1(CO)C/C(=C/c2ccc(Cl)cc2)C(=O)O1)CC(C)(C)C (racemic) |
| 6.56 | CC(C)C(=O)OCC1(CO)C/C(=C/c2ccc(F)cc2)C(=O)O1 (racemic) |
| 7.50 | O=C1OC(CO)(COC(=O)C2CCCCC2)C/C1=C/c1ccc(C(F)(F)F)cc1 (racemic) |
| 7.65 | CC(C)(C)C(=O)OCC1(CO)C/C(=C/c2ccc(OC(F)(F)F)cc2)C(=O)O1 (racemic) |
| 7.90 | CCCCC(CC)C(=O)OCC1(CO)C/C(=C\c2ccc(Cl)cc2)C(=O)O1 (racemic; form 1) |
| 7.71 | CC(C)(C)CC(=O)OCC1(CO)C/C(=C/c2ccc(F)c(Br)c2)C(=O)O1 (racemic) |
| 6.79 | O=C1OC(CO)(COC(=O)c2ccc([N+](=O)[O-])cc2)C/C1=C/c1ccc(C(F)(F)F)cc1 (racemic) |
| 7.82 | CCCCC(CC)C(=O)OCC1(CO)C/C(=C/c2ccc(OC(F)(F)F)cc2)C(=O)O1 (racemic) |
| 7.56 | CC(CC(=O)OCC1(CO)C/C(=C/c2ccc(Br)cc2)C(=O)O1)CC(C)(C)C (racemic) |
| 6.97 | CC(C)(C)CC(=O)OCC1(CO)C/C(=C/c2ccc(F)cc2)C(=O)O1 (racemic) |
